According to ChEMBL document CHEMBL3526081 (Drug Metab Dispos, 2011):

Key:
[1] = Drug level in Swiss-Hauschka (ICR) mouse liver microsomes treated with 100 uM cinobufagin at 37 degC after 30 mins by UFLC-ESI-MS analysis in presence of NADPH-generating system; type: ADME; settings: 0.5 h
Summary of the method: (§1)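 Liver microsomes (0.3 mg protein/ml) incubated with 100 µM substrate at 37°C for 30 min, in 100 mM potassium phosphate pH 7.4 with NADPH-generating system (1 mM NADP+, 10 mM glucose 6-phosphate, 1 unit/ml G6PDH, 4 mM MgCl2). Acetonitrile ≤1% final. Stopped with ice-cold acetonitrile and centrifuged. Metabolites identified by UFLC-ESI-MS and quantified by UFLC-DAD at 294 nm against authentic standard curves.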

[2] = system: Liver microsome; assay: Retention time in Sprague-Dawley rat liver microsomes treated with 100 uM cinobufagin at 37 degC after 30 mins by UFLC-DAD-ESI-MS analysis; type: ADME; settings: 0.5 h
Summary of the method: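 Male Sprague-Dawley rat microsomes (0.3 mg/ml) were incubated with CB (100 µM) at 37°C for 30 min, with and without NADPH-generating system. Separation was on an ODS column at 40°C using an acetonitrile/0.5% formic acid water gradient at 0.4 ml/min, with DAD detection at 294 nm plus ESI-MS.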

[3] = Drug level in cynomolgus monkey liver microsomes treated with 100 uM cinobufagin at 37 degC after 30 mins by UFLC-ESI-MS analysis in presence of NADPH-generating system; type: ADME, Macaca fascicularis; settings: 0.5 h; summary of the method: as §1
[4] = system: Liver microsome; assay: Drug level in human liver microsomes treated with 100 uM cinobufagin at 37 degC after 30 mins by UFLC-ESI-MS analysis in presence of NADPH-generating system; type: ADME; settings: 0.5 h; summary of the method: as §1
[5] = target: Cytochrome P450 3A4 (Homo sapiens, UniProt P08684); assay: Drug level in human recombinant CYP3A4 expressed in insect cells coexpressing NADPH-P450 reductase measured per pmol of enzyme treated with 50 uM cinobufagin at 37 degC after 30 mins by UFLC-DAD-ESI-MS analysis; settings: 0.5 h
[6] = target: T1, Cytochrome P450 2B6 (Homo sapiens, UniProt P20813); assay: Drug level in human recombinant CYP2B6 expressed in insect cells coexpressing NADPH-P450 reductase measured per pmol of enzyme treated with 50 uM cinobufagin at 37 degC after 30 mins by UFLC-DAD-ESI-MS analysis; settings: 0.5 h
T1 sequence (P20813 whole entry): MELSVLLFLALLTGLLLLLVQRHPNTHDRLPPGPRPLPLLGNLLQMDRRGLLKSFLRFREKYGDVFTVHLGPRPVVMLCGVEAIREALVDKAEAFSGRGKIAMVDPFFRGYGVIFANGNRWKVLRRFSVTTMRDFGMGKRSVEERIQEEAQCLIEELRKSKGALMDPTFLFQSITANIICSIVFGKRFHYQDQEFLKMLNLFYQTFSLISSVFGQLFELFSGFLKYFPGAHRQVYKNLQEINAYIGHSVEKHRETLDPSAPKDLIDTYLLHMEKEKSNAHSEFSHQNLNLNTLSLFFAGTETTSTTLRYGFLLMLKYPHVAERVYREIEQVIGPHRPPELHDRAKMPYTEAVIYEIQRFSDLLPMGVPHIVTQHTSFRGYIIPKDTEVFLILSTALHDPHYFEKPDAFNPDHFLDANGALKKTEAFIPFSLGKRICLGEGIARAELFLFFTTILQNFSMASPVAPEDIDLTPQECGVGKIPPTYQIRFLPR

[7] = target: Cytochrome P450 2E1 (Homo sapiens, UniProt P05181); assay: Drug level in human recombinant CYP2E1 expressed in insect cells coexpressing NADPH-P450 reductase measured per pmol of enzyme treated with 50 uM cinobufagin at 37 degC after 30 mins by UFLC-DAD-ESI-MS analysis; settings: 0.5 h
[8] = system: Liver microsome; assay: Drug metabolism in human liver microsomes assessed as 1alpha-hydroxylcinobufagin formation at 100 uM at 37 degC after 30 mins […] in presence of 1 uM ketoconazole CYP3A4 inhibitor; type: ADME; settings: 0.5 h
[9] = system: Liver microsome; assay: Drug metabolism in human liver microsomes assessed as 5beta-hydroxylcinobufagin formation at 100 uM at 37 degC after 30 mins […] in presence of 2.5 uM 8-methoxypsoralen CYP2A6 inhibitor; type: ADME; settings: 0.5 h
[10] = system: Liver microsome; assay: Drug metabolism in human liver microsomes assessed as 5beta-hydroxylcinobufagin formation at 100 uM at 37 degC after 30 mins by UFLC-ESI-MS analysis in presence of 2 uM montelukast CYP2C8 inhibitor; type: ADME; settings: 0.5 h
Summary of the method: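 Pooled human liver microsomes (10 donors, both sexes) in 100 mM potassium phosphate pH 7.4 were incubated with CB and a selective P450 inhibitor. Reaction was started with NADPH-generating system after 3 min preincubation at 37°C and stopped with ice-cold acetonitrile. Hydroxylated products were quantified by UFLC-DAD at 294 nm; three experiments in duplicate.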

[11] = system: Liver microsome; assay: Drug metabolism in human liver microsomes assessed as 1alpha-hydroxylcinobufagin formation at 100 uM at 37 degC after 30 mins […] in presence of 20 uM omeprazole CYP2C19 inhibitor; type: ADME; settings: 0.5 h
[12] = Drug metabolism in Colony-bred Chinese Bama minipig liver microsomes assessed as 1alpha-hydroxylcinobufagin formation at 100 uM at 37 degC after 30 mins by UFLC-ESI-MS analysis in presence of 10 uM furafylline CYP1A2 inhibitor; type: ADME, Sus scrofa; settings: pig, 0.5 h
Summary of the method: (§2)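 Chemical inhibition: selective P450 inhibitors (furafylline, sulfaphenazole, ketoconazole) added to liver microsome incubations in 100 mM potassium phosphate pH 7.4 with NADPH-generating system at 37°C. Hydroxylated metabolite formation quantified by UFLC at 294 nm against standards. Mean ± S.D. of three experiments in duplicate.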

[13] = Drug metabolism in Swiss-Hauschka (ICR) mouse liver microsomes assessed as 1alpha-hydroxylcinobufagin formation at 100 uM at 37 degC after 30 mins by UFLC-ESI-MS analysis in presence of 10 uM sulfaphenazole CYP2C9 inhibitor; type: ADME; settings: 0.5 h; summary of the method: as §2
[14] = Drug metabolism in Colony-bred Chinese Bama minipig liver microsomes assessed as 1alpha-hydroxylcinobufagin formation at 100 uM at 37 degC after 30 mins by UFLC-ESI-MS analysis; type: ADME, Sus scrofa; settings: pig, 0.5 h, read-out: Km(app); summary of the method: as §1
[15] = Drug metabolism in Swiss-Hauschka (ICR) mouse liver microsomes assessed as 1alpha-hydroxylcinobufagin formation at 100 uM at 37 degC after 30 mins by UFLC-ESI-MS analysis; type: ADME; settings: 0.5 h, read-out: Km(app); summary of the method: as §1
[16] = Drug metabolism in cynomolgus monkey liver microsomes assessed as 5beta-hydroxylcinobufaginn formation per mg of protein at 100 uM […] by UFLC-ESI-MS analysis; type: ADME, Macaca fascicularis; settings: 0.5 h
[17] = Drug metabolism in Swiss-Hauschka (ICR) mouse liver microsomes assessed as 5beta-hydroxylcinobufaginn formation at 100 uM at 37 degC after 30 mins by UFLC-ESI-MS analysis; type: ADME; settings: 0.5 h, read-out: Km(app); summary of the method: as §1
[18] = Ratio of Vmax/Km in cynomolgus monkey liver microsomes assessed as 5beta-hydroxylcinobufaginn formation at 100 uM […] by UFLC-ESI-MS analysis; type: ADME, Macaca fascicularis; settings: 0.5 h
[19] = system: Liver microsome; assay: Drug metabolism in beagle dog liver microsomes assessed as 1alpha-hydroxylcinobufagin formation per mg of protein at 100 uM at 37 degC after 30 mins by UFLC-ESI-MS analysis; type: ADME, Canis lupus familiaris; settings: 0.5 h; summary of the method: as §1

Chain of Cytochrome P450 2E1 (P05181 whole entry): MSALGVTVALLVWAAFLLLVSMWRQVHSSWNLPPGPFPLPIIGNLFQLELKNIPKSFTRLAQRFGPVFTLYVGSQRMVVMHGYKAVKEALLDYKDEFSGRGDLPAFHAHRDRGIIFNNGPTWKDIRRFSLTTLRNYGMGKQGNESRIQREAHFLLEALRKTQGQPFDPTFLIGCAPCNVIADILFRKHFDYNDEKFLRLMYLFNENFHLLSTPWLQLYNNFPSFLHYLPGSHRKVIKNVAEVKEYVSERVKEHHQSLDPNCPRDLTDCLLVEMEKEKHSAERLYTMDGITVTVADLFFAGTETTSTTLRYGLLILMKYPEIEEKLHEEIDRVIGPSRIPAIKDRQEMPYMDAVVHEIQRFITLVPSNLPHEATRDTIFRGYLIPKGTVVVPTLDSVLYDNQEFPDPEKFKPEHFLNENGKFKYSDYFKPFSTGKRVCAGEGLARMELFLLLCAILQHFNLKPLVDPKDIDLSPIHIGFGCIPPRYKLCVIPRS
Chain of Cytochrome P450 3A4 (P08684 whole entry): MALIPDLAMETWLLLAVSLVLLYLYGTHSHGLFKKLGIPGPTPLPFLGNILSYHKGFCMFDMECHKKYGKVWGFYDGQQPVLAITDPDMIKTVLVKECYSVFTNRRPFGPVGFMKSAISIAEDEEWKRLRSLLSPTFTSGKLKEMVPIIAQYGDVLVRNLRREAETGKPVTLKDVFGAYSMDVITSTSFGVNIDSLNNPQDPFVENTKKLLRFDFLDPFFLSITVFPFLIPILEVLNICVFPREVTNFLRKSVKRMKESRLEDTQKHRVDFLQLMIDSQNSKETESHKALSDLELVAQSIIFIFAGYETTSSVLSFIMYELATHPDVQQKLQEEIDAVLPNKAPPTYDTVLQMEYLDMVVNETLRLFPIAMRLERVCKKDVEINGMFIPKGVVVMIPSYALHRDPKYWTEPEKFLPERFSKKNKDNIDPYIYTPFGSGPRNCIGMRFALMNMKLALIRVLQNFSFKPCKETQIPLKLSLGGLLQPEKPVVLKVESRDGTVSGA

Compound | Drug metabolism [1] | Retention_time [2] | Drug metabolism [3] | Drug metabolism [4] | Drug metabolism [5] | Drug metabolism [6] | Drug metabolism [7] | Drug metabolism [8] | Drug metabolism [9] | Drug metabolism [10] | Drug metabolism [11] | Drug metabolism [12] | Drug metabolism [13] | Km [14] | Km [15] | Vmax [16] | Km [17] | Vmax/Km [18] | Vmax [19]
CC(=O)O[C@H]1[C@H]2O[C@]23[C@@H]2CC[C@@H]4C[C@@H](O)C[C@H](O)[C@]4(C)[C@H]2CC[C@]3(C)[C@H]1c1ccc(=O)oc1 | metabolite_detected | 7.35 min | metabolite_detected | metabolite_detected | 14.01 pmol/min | < 0.01 pmol/min | < 0.01 pmol/min |  |  |  |  |  |  |  |  |  |  |  | 
CC(=O)O[C@H]1[C@H]2O[C@]23[C@@H]2CC[C@@H]4C[C@@H](O)CC[C@]4(C)[C@H]2CC[C@]3(C)[C@H]1c1ccc(=O)oc1 [CINOBUFAGIN] |  |  |  |  |  |  |  | metabolite_not_detected | metabolite_detected | metabolite_detected | metabolite_detected | metabolite_detected | metabolite_detected | 17.2 µM | 14.1 µM | 1.84 nmol/min/mg | 10.1 µM | 216.5 µL/min/mg | 1.28 nmol/min/mg
CC(=O)O[C@H]1[C@H]2O[C@]23[C@@H]2CC[C@]4(O)C[C@@H](O)CC[C@]4(C)[C@H]2CC[C@]3(C)[C@H]1c1ccc(=O)oc1 [CINOBUFOTALIN] | metabolite_detected | 7.6 min | metabolite_detected | metabolite_detected | 26.02 pmol/min | < 0.01 pmol/min | < 0.01 pmol/min |  |  |  |  |  |  |  |  |  |  |  | 
